This is one part of a sample in which hits are shown more often than they occur.
IDH1 mut inh – inhibitors of human IDH1 R132H. O75874. IDH1 R132H reductase, diaphorase/resazurin fluorescence, 60 min. inhibition, % at 10 µM. actives 0.18% (n = 70,000); in the data active = inhibition above about 34%; inconclusive = no clear call, values can overlap the other calls; inactive = below about 11%
KDM4C inh – KDM4C (human) demethylase inhibition. Q9H3R0. actives 0.15% (n = 96,000). GST-KDM4C 2-372, H3K9me3 peptide, LANCE TR-FRET. inhibition, % at 12.5 µM;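 active = mean replicate inhibition above about 25%, with at least 55% of replicates also reaching it, limit read from the data, passing the limit was not always enough; inconclusive = only one of those two conditions met; inactive = neither condition met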
Target sequence (Q9H3R0 2-372 limits assumed): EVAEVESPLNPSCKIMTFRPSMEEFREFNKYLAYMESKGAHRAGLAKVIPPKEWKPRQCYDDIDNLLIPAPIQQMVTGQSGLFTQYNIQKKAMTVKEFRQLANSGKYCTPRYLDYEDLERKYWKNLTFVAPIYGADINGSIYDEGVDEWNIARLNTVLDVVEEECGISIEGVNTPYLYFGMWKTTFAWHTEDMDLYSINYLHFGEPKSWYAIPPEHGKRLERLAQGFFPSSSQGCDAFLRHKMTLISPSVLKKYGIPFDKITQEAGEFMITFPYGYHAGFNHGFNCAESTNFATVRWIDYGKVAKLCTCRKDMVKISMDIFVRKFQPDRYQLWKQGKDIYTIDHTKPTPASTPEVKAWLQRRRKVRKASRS
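Material: GST-tagged GASC-1 (JMJD2C) catalytic fragment, aa 2-372. Input: enzyme final amount 10 nM. Medium: HEPES buffer, pH 7.5, plus ascorbate. Reagent: H3K9me3 peptide substrate, Fe(II), 2-oxoglutarate. Doses: single dose. Times: reaction 30 min RT, detection step 1 h RT. Measured by: LANCE TR-FRET. Evaluation: Fall in 671/618 emission ratio as inhibition.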
T cruzi growth-1 – T. cruzi proliferation inhibition; T. cruzi beta-gal in NIH3T3, GalScreen luminescence, 90 h; inhibition, % at 8.34 µM; actives 5.9% (n = 77,000); AID 624255;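 active = mean inhibition above about 93%, with at least 55% of replicates each passing it, limit read from the data, passing the limit was not always enough; inconclusive = only one of those two conditions holds; inactive = neither condition holds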
T cruzi growth-2 – inhibitors of T. cruzi proliferation; inhibition, % at 8.35 µM; actives 72% (n = 5,600); shares compounds with T cruzi growth-1; T. cruzi beta-gal in NIH3T3, GalScreen luminescence, 90 h;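 active = mean replicate inhibition above about 95% and at least 55% of replicates individually reaching it, limit read from the data; inconclusive = only one of the two criteria is met; inactive = neither criterion is met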
T cruzi growth-3 – blocks T. cruzi growth in NIH3T3 host cells | actives 21% (n = 5,600) | inhibition, % at 2.09 µM | T. cruzi beta-gal in NIH3T3, GalScreen luminescence, 90 h | AID 651740 | shares compounds with T cruzi growth-1;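 active = mean inhibition above about 95%, with at least 55% of replicates also reaching it, limit read from the data; inconclusive = meets just one of the two conditions; inactive = meets neither condition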
3T3 cytotox – NIH/3T3 (mouse) viability loss; shares compounds with T cruzi growth-1; NIH/3T3 viability, CellTiter-Glo ATP luminescence, 90 h; cytotoxicity (signal decrease), % at 8.35 µM; actives 14% (n = 5,600); AID 651742;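 active = mean signal decrease across replicates above about 35% based on untreated-well scatter, with enough replicates individually passing, limit read from the data; inconclusive = no rule stated though some were filed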
NIH3T3 tox 2 – NIH/3T3 (mouse) viability loss; actives 56% (n = 5,600); NIH/3T3 viability, CellTiter-Glo ATP luminescence, 90 h; shares compounds with T cruzi growth-1; inhibition, % at 24.9 µM; AID 651744;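 active = mean loss of cell viability signal at or above a set limit, and enough replicates individually reaching it; inconclusive = meets only the mean limit or only the replicate share; inactive = meets neither condition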
A number is an active result; n = inactive; u = inconclusive; x = no result given.

SMILES	IDH1 mut inh	KDM4C inh	T cruzi growth-1	T cruzi growth-2	T cruzi growth-3	3T3 cytotox	NIH3T3 tox 2
NC(=O)CN(Cc1ccc(F)cc1)S(=O)(=O)c1ccc(Cl)cc1	n	x	x	x	x	x	x
O=C(Nc1nccs1)[C@@H]1[C@@H](CO)[C@@H]2Cn3c(ccc(-c4cccnc4)c3=O)[C@@H]2N1CC1CCCC1	x	n	n	x	x	x	x
COc1ccccc1CNC(=O)C[C@H]1CC[C@H]2[C@@H](COC[C@H](O)CN2Cc2ccc3c(c2)OCO3)O1	x	n	104.0	n	n	n	n
C[C@H](CO)N1C[C@H](C)[C@H](CN(C)Cc2ccncc2)Oc2cc(-c3ccccc3F)ccc2S1(=O)=O	x	n	106.0	n	n	59.1	76.4
COc1ccc(NC(=O)CN2CCN(S(=O)(=O)c3c(C)cc(C)cc3C)CC2)cc1	n	x	x	x	x	x	x
CC(C)(C)OC(=O)NC1(/C=N/NC(=O)CCCCC(=O)NO)CCCC1	n	x	x	x	x	x	x
COc1ccc(C#Cc2ccc3c(c2)[C@H]2[C@H](CCN2S(=O)(=O)c2ccccc2C)[C@H](CO)N3)cc1	x	n	n	x	x	x	x
C[C@H](CO)N1C[C@H](C)[C@@H](CN(C)Cc2ccc3c(c2)OCO3)Oc2ncc(/C=C/c3ccccc3)cc2C1=O	n	n	n	x	x	x	x
CC(=O)N(C)C[C@@H]1Oc2cc(C#CCN(C)C)ccc2S(=O)(=O)N([C@H](C)CO)C[C@H]1C	n	n	n	x	x	x	x
O=C(C[C@H]1CC[C@H](NC(=O)Nc2ccccc2F)[C@H](CO)O1)NCc1ccc(-c2ccccc2)cc1	x	n	x	x	x	x	x
COc1ccc(S(=O)(=O)N2CC[C@H]3[C@H](CO)Nc4ccc(C#Cc5ccccc5OC)cc4[C@H]32)cc1	x	n	x	x	x	x	x
CC(C)(O[C@@H]1O[C@H](CO)[C@@H](O)[C@H](O)[C@H]1O)[C@@H](O)COc1c2ccoc2cc2oc(=O)ccc12	n	x	x	x	x	x	x
O=C(c1cccc(F)c1)N1CCCCN2[C@H](CO)[C@@H](c3ccc(-c4ccccc4)cc3)[C@H]2C1	x	n	n	x	x	x	x
C[C@@H]1CN([C@@H](C)CO)C(=O)Cc2cc(NC(=O)CCCCCC(=O)Nc3ccccc3N)ccc2O[C@H]1CN(C)Cc1ccc2c(c1)OCO2	n	x	x	x	x	x	x
COc1ccc(C#Cc2ccc([C@@H]3[C@H]4CN(C(=O)Nc5ccccc5)CCCCN4[C@H]3CO)cc2)cc1	x	n	106	n	n	94	106
Cc1ccc(C)c(NC(=O)CCn2cnc3ccccc3c2=O)c1	n	x	x	x	x	x	x
COc1cccc(-c2ccc3c(c2)O[C@H](CN(C)Cc2cncnc2)[C@@H](C)CN([C@@H](C)CO)S3(=O)=O)c1	n	n	n	x	x	x	x
COC(=O)c1ccccc1NC(=O)COc1ccc([N+](=O)[O-])c(C)c1	n	x	x	x	x	x	x
N#C[C@H]1[C@@H](c2ccccc2)[C@H](CO)N1C(=O)c1cc(Cl)cc(Cl)c1	x	n	u	u	n	n	n
CCC(=O)N1CCCCN2[C@H](CO)[C@@H](c3ccc(C#Cc4ccccc4F)cc3)[C@@H]2C1	x	n	u	101	n	n	104
C[C@@H]1CCCCO[C@@H](CN(C)S(=O)(=O)c2ccc(Cl)cc2)[C@H](C)CN([C@@H](C)CO)C(=O)c2cc(NC(=O)C3CCCCC3)ccc2O1	n	n	106	105	n	n	42
CCCN1C[C@@H](C)[C@@H](OC)CN(C)C(=O)c2cc(NC(=O)c3cccc(OC)c3)ccc2OC[C@H]1C	n	n	n	x	x	x	x
COc1cc(/C=C/C(=O)OCC[N+](C)(C)C)cc(OC)c1O	n	x	x	x	x	x	x
COC(=O)C[C@H]1CC[C@H]2[C@@H](COc3ccc(NS(=O)(=O)c4ccccc4Cl)cc3C(=O)N2C)O1	x	n	x	x	x	x	x
COc1ccc(OC(=O)N(C)C[C@@H]2OCc3cn(nn3)CCCC(=O)N([C@H](C)CO)C[C@@H]2C)cc1	n	n	112.6	n	n	n	n
SMILES	IDH1 mut inh	KDM4C inh	T cruzi growth-1	T cruzi growth-2	T cruzi growth-3	3T3 cytotox	NIH3T3 tox 2
CN1C(=O)c2cc(NS(=O)(=O)c3ccc(F)cc3)ccc2OC[C@@H]2O[C@H](CC(=O)O)CC[C@H]21	x	n	103.4	n	n	n	n
C=C(C(=O)O[C@H]1C/C=C(/C)C[C@H](O)[C@H]2[C@H](C)C(=O)O[C@@H]2/C=C\1C)[C@@H]1CCC(=C)[C@@H]2C[C@H](O[C@@H]3O[C@H](CO[C@H]4OC[C@](O)(CO)[C@H]4O)[C@@H](O)[C@H](O)[C@H]3O)C(=C)[C@@H]2C1	n	x	x	x	x	x	x
C[C@H](CO)N1C[C@H](C)[C@@H](CN(C)Cc2ccncc2)Oc2ncc(C#Cc3ccccn3)cc2C1=O	n	n	u	108	n	n	n
C[C@@H]1CCCCO[C@@H](CN(C)S(=O)(=O)c2cccs2)[C@H](C)CN([C@@H](C)CO)C(=O)c2cc(NC(=O)Nc3ccc(F)cc3)ccc2O1	n	n	n	x	x	x	x
CCCC#Cc1ccc([C@H]2[C@H]3CN(S(=O)(=O)Cc4ccccc4)CCCCN3[C@H]2CO)cc1	x	n	100	104	n	u	76
C=C(CCCCCCCC(=O)O)C(=O)O	n	x	x	x	x	x	x
Fc1ccccc1CSc1nnc(-c2cccnc2)n1Cc1ccco1	n	x	x	x	x	x	x
O=C(NC[C@@H]1[C@@H](c2ccccc2)[C@@H](CO)N1C(=O)Cc1cccnc1)C1CC1	x	n	100.0	n	n	n	n
Cc1ccc2nc(-c3ccc(NC(=O)CCN4C(=O)c5ccccc5C4=O)cc3)[nH]c2c1	n	x	x	x	x	x	x
Cc1cccc(-c2ccc([C@H]3[C@@H](CO)N4CCCCN(C(=O)c5ccncc5)C[C@@H]34)cc2)c1	x	n	n	x	x	x	x
C[C@@H]1CCCCO[C@H](CN(C)Cc2ccc(C(F)(F)F)cc2)[C@H](C)CN([C@@H](C)CO)C(=O)c2cc(NC(=O)Nc3ccc(F)cc3)ccc2O1	x	n	99.7	u	116.9	n	29.7
CC(=O)c1cccc(NC(=O)CSc2nccc(C)n2)c1	n	x	x	x	x	x	x
COc1ccccc1CNC(=O)C[C@H]1CC[C@@H]2[C@H](COC[C@H](O)CN2Cc2ccc3c(c2)OCO3)O1	x	n	n	x	x	x	x
COc1ccc(S(=O)(=O)N(C)C[C@@H]2Oc3cc(-c4ccccc4OC)ccc3S(=O)(=O)N([C@@H](C)CO)C[C@H]2C)cc1	x	n	124.8	105.6	n	u	51.1

Screens as filed in PubChem BioAssay.
